In ChEMBL document CHEMBL1154369, “Betulin-derived compounds as inhibitors of alphavirus replication” (J Nat Prod, 2009):
Activity calls are given as the source filed them. The rule behind the calls is not given here.

What was measured:
Semliki Forest virus [1] = assay: Antiviral activity against SFV infected in BHK cells assessed as surviving virus fraction at 50 uM after 14 hrs by luciferase reporter gene assay; format: functional; set-up: scale not given here
Semliki Forest virus [2] = assay: Antiviral activity against SFV infected in BHK cells after 14 hrs by luciferase reporter gene assay; format: functional, organism-based
Summary of the method: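 SFV-Rluc reporter virus from infectious cDNA clone; BHK-21 cells infected at low multiplicity (0.001 PFU/cell) and incubated 14 h, spanning over 2 infectious cycles. Serial dilutions of each derivative tested. Luciferase read-out as surviving virus fraction. IC50 from a sigmoidal dose-response fit; means ± SD, n = 6. 3′-Amino-3′-deoxyadenosine (20 µM) served as screen positive control.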

[3] = Cytotoxicity against human HuH7 cells assessed as cell viability at 50 uM after 24 hrs
[4] = Cytotoxicity against human HuH7 cells assessed as cell viability at 500 uM after 24 hrs; format: cell-based, Huh-7; details: read-out: Activity
Summary of the method: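 Huh-7 human hepatocellular carcinoma cells exposed 24 h to derivative at 500 µM in an extended cytotoxicity analysis. Viability measured as intracellular ATP content and reported as surviving fraction.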

Sindbis virus = assay: Antiviral activity against Sindbis virus infected in BHK cells assessed as inhibition of RNA synthesis after 14 hrs by [3H]uridine incorporation assay; format: functional, organism-based
Summary of the method: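 Sindbis virus from infectious cDNA clone grown in BHK-21 cells. Viral RNA synthesis rate measured by [3H]-uridine labeling. Serial compound dilutions from 16 pM to 50 µM. IC50 from nonlinear regression to sigmoidal dose-response curves; means ± SD, n = 4.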

Semliki Forest virus [5] = assay: Antiviral activity against SFV infected in BHK cells assessed as decrease in surviving virus fraction at 50 uM treated during time of viral adsorption for 1 hr measured after 5 hrs by luciferase reporter gene assay; format: functional, organism-based
Summary of the method: (§1)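 Time-of-addition run with SFV-Rluc at high multiplicity (5 PFU/cell) in BHK-21 cultures, covering a single replication cycle. Compound present throughout (0-5 h), only during adsorption (0-1 h), at 1-5 h, or at 2-5 h. Surviving fraction is the remaining Renilla luciferase activity, read at 5 h per legend (4.5 h in text); means ± SD, n = 4.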

Semliki Forest virus [6] = assay: Antiviral activity against SFV infected in BHK cells assessed as decrease in surviving virus fraction at 50 uM treated 1 hr after viral adsorption measured after 5 hrs by luciferase reporter gene assay; format: functional, organism-based; summary of the method: as §1
Semliki Forest virus [7] = assay: Antiviral activity against SFV infected in BHK cells assessed as decrease in surviving virus fraction at 50 uM treated 2 hr after viral adsorption measured after 5 hrs by luciferase reporter gene assay; format: functional, organism-based; summary of the method: as §1
Semliki Forest virus [8] = assay: Antiviral activity against SFV infected in BHK cells assessed as decrease in surviving virus fraction at 200 uM treated during time of viral adsorption for 1 hr measured after 5 hrs by luciferase reporter gene assay; format: functional, organism-based; summary of the method: as §1
Semliki Forest virus [9] = assay: Antiviral activity against SFV infected in BHK cells assessed as decrease in surviving virus fraction at 200 uM treated 1 hr after viral adsorption measured after 5 hrs by luciferase reporter gene assay; format: functional, organism-based; summary of the method: as §1
Semliki Forest virus [10] = assay: Antiviral activity against SFV infected in BHK cells assessed as decrease in surviving virus fraction at 200 uM treated 2 hr after viral adsorption measured after 5 hrs by luciferase reporter gene assay; format: functional, organism-based; summary of the method: as §1
Semliki Forest virus [11] = assay: Antiviral activity against SFV infected in BHK cells assessed as surviving virus fraction at 50 uM after 14 hrs by luciferase reporter gene assay in presence of 50 ug/ml guanosine; format: functional, organism-based
Semliki Forest virus [12] = assay: Antiviral activity against SFV infected in BHK cells assessed as surviving virus fraction at 20 uM after 14 hrs by luciferase reporter gene assay; format: functional
Summary of the method: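 BHK-21 cells were infected with the luciferase marker virus SFV-Rluc, made from an infectious cDNA clone, at a low multiplicity of 0.001 PFU/cell. Infection ran through more than 2 infectious cycles over a 14 h incubation, and the read-out was luciferase reporter activity. The surviving fraction was the percentage of viral replication remaining. The screen was automated and run in triplicate.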

Semliki Forest virus [13] = assay: Antiviral activity against SFV infected in BHK cells assessed as surviving virus fraction at 200 uM after 14 hrs by luciferase reporter gene assay in presence of 50 ug/ml guanosine; format: functional, organism-based

Compound	Activity (Semliki Forest virus [1]) [%]	IC50 (Semliki Forest virus [2]; read-out: IC50) [µM]	IC50 (Semliki Forest virus [2]; read-out: pIC50 (converted)) [µM]	viability at 24 h, 50 µM [3] [%]	viability at 24 h, 500 µM [4] [%]	IC50 (Sindbis virus; read-out: IC50) [µM]	IC50 (Sindbis virus; read-out: pIC50 (converted)) [µM]	Activity (Semliki Forest virus [5])	Activity (Semliki Forest virus [6])	Activity (Semliki Forest virus [7])	Activity (Semliki Forest virus [8])	Activity (Semliki Forest virus [9])	Activity (Semliki Forest virus [10])	Activity (Semliki Forest virus [11])	Activity (Semliki Forest virus [12]) [%]	Activity (Semliki Forest virus [13])
C=C(C)[C@@H]1CC[C@]2(C(=O)O)CC[C@]3(C)[C@H](CC[C@@H]4[C@@]5(C)CC[C@H](O)C(C)(C)[C@@H]5CC[C@]43C)[C@@H]12 [BETULINIC ACID]	18	14.6	14.5	123	> 80	0.5	0.457	inactive	Active	Active	inactive	Active	Active	Active	–	–
C=C(C)[C@@H]1CC[C@]2(COC3CCCCO3)CC[C@]3(C)[C@H](CC[C@@H]4[C@@]5(C)CC[C@H](O)C(C)(C)[C@@H]5CC[C@]43C)[C@@H]12 (stereo not given in full)	11	17.2	17.4	92	> 80	1.9	1.91	inactive	Active	Active	inactive	Active	–	Active	–	–
C=C(C)[C@@H]1CC[C@]2(C(=O)O)CC[C@]3(C)[C@H](CC[C@@H]4[C@@]5(C)CCC(=O)C(C)(C)[C@@H]5CC[C@]43C)[C@@H]12 [BETUNOLIC ACID]	13	13.3	13.2	89	> 80	–	–	–	–	–	–	–	–	–	–	–
C=C(C)[C@@H]1CC[C@]2(CO)CC[C@]3(C)[C@H](CC[C@@H]4[C@@]5(C)CC[C@H](O)C(C)(C)[C@@H]5CC[C@]43C)[C@@H]12 [BETULIN]	7	45.5	45.7	83	> 80	–	–	–	–	–	–	–	–	–	–	–
Nc1ncnc2c1ncn2[C@@H]1O[C@H](CO)[C@@H](N)[C@H]1O	–	18	–	–	–	–	–	–	–	–	–	–	–	–	12	–
CC(=O)OC[C@]12CC[C@]3(C(C)C)C1=C1[C@H](C[C@@H]4[C@@]5(C)CC[C@H](OC(C)=O)C(C)(C)[C@@H]5CC[C@@]4(C)[C@]1(C)CC2)n1c(=O)n(-c2cccc(Cl)c2)c(=O)n13	1	22.1	22.4	95	> 80	–	–	–	–	–	–	–	–	–	–	–
CC(C)[C@@H]1CC[C@]2(C(=O)O)CC[C@]3(C)[C@H](CC[C@@H]4[C@@]5(C)CCC(=O)C(C)(C)[C@@H]5CC[C@]43C)[C@@H]12 [DIHYDROBETULONIC ACID]	14	30.6	30.2	102	> 80	–	–	–	–	–	–	–	–	–	–	–
CC(=O)OC[C@]12CC[C@]3(C(C)C)C1=C1[C@H](C[C@@H]4[C@@]5(C)CC[C@H](OC(C)=O)C(C)(C)[C@@H]5CC[C@@]4(C)[C@]1(C)CC2)n1c(=O)n(-c2ccccc2)c(=O)n13	13	19.7	19.5	87	> 80	6.1	6.17	inactive	Active	Active	inactive	Active	–	Active	–	–
CC(=O)OC[C@]12CC[C@]3(C(C)C)C1=C1[C@H](C[C@@H]4[C@@]5(C)CC[C@H](OC(C)=O)C(C)(C)[C@@H]5CC[C@@]4(C)[C@]1(C)CC2)n1c(=O)n(Cc2ccccc2)c(=O)n13	1	35.9	36.3	101	> 80	–	–	–	–	–	–	–	–	–	–	–
CC(=O)OC[C@]12CC[C@]3(C(C)C)C1=C1[C@H](C[C@@H]4[C@@]5(C)CC[C@H](OC(C)=O)C(C)(C)[C@@H]5CC[C@@]4(C)[C@]1(C)CC2)n1c(=O)n(-c2cccc([N+](=O)[O-])c2)c(=O)n13	3	22.9	22.9	108	> 80	–	–	–	–	–	–	–	–	–	–	–
CCCCn1c(=O)n2n(c1=O)[C@]1(C(C)C)CC[C@]3(COC(C)=O)CC[C@]4(C)C(=C31)[C@@H]2C[C@@H]1[C@@]2(C)CC[C@H](OC(C)=O)C(C)(C)[C@@H]2CC[C@]14C	19	37.9	38	81	> 80	–	–	–	–	–	–	–	–	–	–	–
NC(=O)c1ncn([C@@H]2O[C@H](CO)[C@@H](O)[C@H]2O)n1 [RIBAVIRIN]	–	95.1	95.5	–	–	–	–	–	–	–	–	–	–	–	–	inactive
C=C(C)[C@@H]1CC[C@]2(COC(C)=O)CC[C@]3(C)[C@H](CC[C@@H]4[C@@]5(C)CCC(=O)C(C)(C)[C@@H]5CC[C@]43C)[C@@H]12	11	48.5	47.9	83	> 80	–	–	–	–	–	–	–	–	–	–	–
C=C(C)[C@@H]1CC[C@]2(C=O)CC[C@]3(C)[C@H](CC[C@@H]4[C@@]5(C)CCC(=O)C(C)(C)[C@@H]5CC[C@]43C)[C@@H]12 [BETULONAL]	8	38.3	38	90	52	–	–	–	–	–	–	–	–	–	–	–
C=C(C)[C@@H]1CC[C@]2(CO)CC[C@]3(C)[C@H](CC[C@@H]4[C@@]5(C)CC[C@H](OC(C)=O)C(C)(C)[C@@H]5CC[C@]43C)[C@@H]12	3	24.2	24	86	> 80	–	–	–	–	–	–	–	–	–	–	–
C=C(C)[C@@H]1CC[C@]2(COC3CCCCO3)CC[C@]3(C)[C@H](CC[C@@H]4[C@@]5(C)CC[C@H](OC(C)=O)C(C)(C)[C@@H]5CC[C@]43C)[C@@H]12 (stereo not given in full)	10	24.7	24.5	91	> 80	–	–	–	–	–	–	–	–	–	–	–
C=C(C)[C@@H]1CC[C@]2(COC(C)=O)CC[C@]3(C)[C@H](CC[C@@H]4[C@@]5(C)CC[C@H](O)C(C)(C)[C@@H]5CC[C@]43C)[C@@H]12	3	12.1	12	87	> 80	–	–	–	–	–	–	–	–	–	–	–
